The results in this text go back to ChEMBL document CHEMBL1142992, “Discovery of diaryl imidazolidin-2-one derivatives, a novel class of muscarinic M3 selective antagonists (Part 1)” (J Med Chem, 2007).

Data set [1] can be described thus: Intrinsic clearance in rat liver microsomes. Format: ADME, Microsome. The procedure, abridged: (§1)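 Human or rat liver microsomes at 0.5 mg/mL final, preincubated with 0.5 µM test compound in phosphate buffer pH 7.4 for 10 min at 37 °C. Clearance reported as mL/min/g liver.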
Data set [2] has as its target T1, Cytochrome P450 1A2 (Homo sapiens, UniProt P05177).
T1 sequence (P05177 whole entry): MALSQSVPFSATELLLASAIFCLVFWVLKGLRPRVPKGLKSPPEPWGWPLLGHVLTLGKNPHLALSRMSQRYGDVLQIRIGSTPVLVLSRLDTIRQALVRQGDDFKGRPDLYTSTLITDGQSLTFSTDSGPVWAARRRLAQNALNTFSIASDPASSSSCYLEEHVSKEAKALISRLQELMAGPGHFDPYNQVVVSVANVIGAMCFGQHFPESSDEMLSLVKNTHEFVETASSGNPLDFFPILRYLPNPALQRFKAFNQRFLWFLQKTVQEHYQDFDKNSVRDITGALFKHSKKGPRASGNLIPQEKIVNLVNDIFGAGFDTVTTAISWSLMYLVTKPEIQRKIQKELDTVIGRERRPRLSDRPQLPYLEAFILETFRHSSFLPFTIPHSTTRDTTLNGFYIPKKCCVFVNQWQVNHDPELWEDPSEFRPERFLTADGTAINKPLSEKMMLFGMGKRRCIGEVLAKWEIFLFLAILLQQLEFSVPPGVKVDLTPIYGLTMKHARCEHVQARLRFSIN
Put plainly: Inhibition of human CYP1A2 expressed in insect cells. Format: ADME. The procedure, abridged: (§2)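 Insect-cell microsomes expressing human CYP1A2, 2C9, 2C19, 2D6 or 3A4, each with an isoform-specific fluorogenic substrate in 0.35 M potassium phosphate pH 7.4. […] Inhibitor serially diluted; plates prewarmed 10 min at 37 °C. Reaction stopped with acetonitrile/Tris, read by fluorescence. IC50 from nonlinear regression. Positive controls: furafylline, sulfaphenazole, tranylcypromine, quinidine, ketoconazole.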

For data set [3], the target named is Cytochrome P450 2D6 (Homo sapiens, UniProt P10635). Put plainly: Inhibition of human CYP2D6 expressed in insect cells. Type of data set: ADME. The procedure, abridged:
as §2

Data set [4] in a line: Permeability across human Caco-2 cell membrane. Format: ADME, cell-based. The procedure, abridged: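 Caco-2 monolayers grown 21 days on polycarbonate inserts. Integrity checked by TEER (1000 Ω) and sodium fluorescein leakage. Compound at 50 µM in 1% DMSO applied apically, 2 h at 37 °C. Apical and basolateral samples measured by LC-MS/MS. Papp = CbVb/(C0·A·t).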
Data set [5] concerns the target Cytochrome P450 3A4 (Homo sapiens, UniProt P08684). Kind of data set: Inhibition of human CYP3A4 expressed in insect cells. Type of data set: ADME. The method in brief:
as §2

The target in data set [6] is Cytochrome P450 2C9 (Homo sapiens, UniProt P11712). Kind of data set: Inhibition of human CYP2C9 expressed in insect cells. Type of data set: ADME. The procedure, abridged: as §2
Cytochrome P450 2C9, sequence (P11712 whole entry): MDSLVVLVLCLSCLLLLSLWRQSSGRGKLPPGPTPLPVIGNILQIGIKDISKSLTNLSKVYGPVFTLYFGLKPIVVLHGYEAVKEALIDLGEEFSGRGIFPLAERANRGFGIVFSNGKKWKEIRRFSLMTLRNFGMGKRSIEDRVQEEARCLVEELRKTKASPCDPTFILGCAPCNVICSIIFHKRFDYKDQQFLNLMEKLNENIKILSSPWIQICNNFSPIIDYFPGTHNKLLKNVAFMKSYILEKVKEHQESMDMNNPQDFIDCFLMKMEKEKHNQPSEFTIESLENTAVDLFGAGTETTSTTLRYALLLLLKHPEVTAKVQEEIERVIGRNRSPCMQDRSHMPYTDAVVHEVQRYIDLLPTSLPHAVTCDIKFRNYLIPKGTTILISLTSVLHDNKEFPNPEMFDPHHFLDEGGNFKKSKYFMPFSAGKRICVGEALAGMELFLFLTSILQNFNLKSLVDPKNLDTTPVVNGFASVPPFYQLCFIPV
The nature of data set [7]: Intrinsic clearance in human liver microsomes. Type of data set: ADME, Microsome. The method in brief:
as §1

For data set [8], the target named is Cytochrome P450 2C19 (Homo sapiens, UniProt P33261). Kind of data set: Inhibition of human CYP2C19 expressed in insect cells. Format: ADME. The procedure, abridged:
as §2

In data set [9] the target is Muscarinic acetylcholine receptor M3 (Rattus norvegicus) (UniProt P08483). The note with it: filed as antagonist.
Muscarinic acetylcholine receptor M3 (Rattus norvegicus), sequence (P08483 whole entry, looked up): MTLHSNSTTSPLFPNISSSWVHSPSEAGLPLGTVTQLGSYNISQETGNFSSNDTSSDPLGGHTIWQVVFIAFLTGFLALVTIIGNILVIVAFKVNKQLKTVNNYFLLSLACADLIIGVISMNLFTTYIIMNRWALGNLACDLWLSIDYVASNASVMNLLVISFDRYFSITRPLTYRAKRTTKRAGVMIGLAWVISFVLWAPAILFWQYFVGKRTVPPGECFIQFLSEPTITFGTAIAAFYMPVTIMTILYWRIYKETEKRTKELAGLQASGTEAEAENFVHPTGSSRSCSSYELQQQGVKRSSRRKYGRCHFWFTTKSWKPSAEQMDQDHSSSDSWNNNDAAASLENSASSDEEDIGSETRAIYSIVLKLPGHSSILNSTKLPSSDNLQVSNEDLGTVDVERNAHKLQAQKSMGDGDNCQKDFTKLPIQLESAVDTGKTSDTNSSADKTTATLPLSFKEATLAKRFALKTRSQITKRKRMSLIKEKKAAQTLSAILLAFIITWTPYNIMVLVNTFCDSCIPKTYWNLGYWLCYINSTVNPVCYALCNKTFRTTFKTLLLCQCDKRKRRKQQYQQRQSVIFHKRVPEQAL
For data set [10], the target named is Muscarinic acetylcholine receptor M3 (Homo sapiens) (UniProt P20309). Kind of data set: Displacement of [3H]N-methyl-scopolamine from human muscarinic M3 receptor expressed in CHO K1 cells at 10 uM. Type of data set: cell-based.
Muscarinic acetylcholine receptor M3 (Homo sapiens), sequence (P20309 whole entry, looked up): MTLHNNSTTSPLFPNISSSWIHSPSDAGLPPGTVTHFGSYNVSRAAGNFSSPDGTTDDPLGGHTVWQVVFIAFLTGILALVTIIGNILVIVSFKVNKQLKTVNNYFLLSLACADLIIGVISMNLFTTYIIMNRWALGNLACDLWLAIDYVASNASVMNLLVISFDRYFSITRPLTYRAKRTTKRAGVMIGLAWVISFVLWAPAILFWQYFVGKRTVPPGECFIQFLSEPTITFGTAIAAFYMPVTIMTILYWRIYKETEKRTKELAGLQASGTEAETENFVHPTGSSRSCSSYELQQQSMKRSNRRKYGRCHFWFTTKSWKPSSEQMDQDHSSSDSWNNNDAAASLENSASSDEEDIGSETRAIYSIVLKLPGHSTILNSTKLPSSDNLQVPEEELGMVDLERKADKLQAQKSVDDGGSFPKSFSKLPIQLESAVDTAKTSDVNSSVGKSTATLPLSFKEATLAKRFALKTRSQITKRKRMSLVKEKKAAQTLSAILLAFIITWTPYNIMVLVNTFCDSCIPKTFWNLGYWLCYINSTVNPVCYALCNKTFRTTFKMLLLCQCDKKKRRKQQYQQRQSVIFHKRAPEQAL
The target of data set [11] is T2, Muscarinic acetylcholine receptor M2 (Rattus norvegicus) (UniProt P10980).
T2 sequence (whole entry): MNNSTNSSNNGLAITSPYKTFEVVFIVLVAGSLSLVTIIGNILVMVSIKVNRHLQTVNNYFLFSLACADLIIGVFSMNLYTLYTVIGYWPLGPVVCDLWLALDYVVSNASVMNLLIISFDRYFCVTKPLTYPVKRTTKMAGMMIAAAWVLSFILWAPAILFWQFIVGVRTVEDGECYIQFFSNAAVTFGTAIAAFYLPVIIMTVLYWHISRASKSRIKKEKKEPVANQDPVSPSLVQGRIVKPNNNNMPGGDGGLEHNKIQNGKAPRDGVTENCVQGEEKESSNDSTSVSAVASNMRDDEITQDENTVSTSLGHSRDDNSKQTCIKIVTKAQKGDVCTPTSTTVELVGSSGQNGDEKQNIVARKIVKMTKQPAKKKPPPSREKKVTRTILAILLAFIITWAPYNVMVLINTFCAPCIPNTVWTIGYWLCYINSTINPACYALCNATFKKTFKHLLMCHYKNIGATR
Put plainly: Antagonist activity at muscarinic M2 receptor in rat left atria assessed as contraction of methacholine-induced relaxation upto 0.1 uM relative to EFS. Format: functional. The method in brief:
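Female rat left atrium in Krebs-Henseleit at 33 °C, resting tension 0.5 g, eserine 1 µM present. Paced by EFS at 1 Hz, 5 ms pulses, 1.5× threshold voltage to give a stable basal force. Methacholine concentration-response curves run alone or with antagonist at 0.01-0.1 µM. Response read as delta % of basal force of contraction; mean ± SEM, n = 6-7.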

Activity calls are given as the source filed them.

Cytochrome P450 3A4, sequence (P08684 whole entry): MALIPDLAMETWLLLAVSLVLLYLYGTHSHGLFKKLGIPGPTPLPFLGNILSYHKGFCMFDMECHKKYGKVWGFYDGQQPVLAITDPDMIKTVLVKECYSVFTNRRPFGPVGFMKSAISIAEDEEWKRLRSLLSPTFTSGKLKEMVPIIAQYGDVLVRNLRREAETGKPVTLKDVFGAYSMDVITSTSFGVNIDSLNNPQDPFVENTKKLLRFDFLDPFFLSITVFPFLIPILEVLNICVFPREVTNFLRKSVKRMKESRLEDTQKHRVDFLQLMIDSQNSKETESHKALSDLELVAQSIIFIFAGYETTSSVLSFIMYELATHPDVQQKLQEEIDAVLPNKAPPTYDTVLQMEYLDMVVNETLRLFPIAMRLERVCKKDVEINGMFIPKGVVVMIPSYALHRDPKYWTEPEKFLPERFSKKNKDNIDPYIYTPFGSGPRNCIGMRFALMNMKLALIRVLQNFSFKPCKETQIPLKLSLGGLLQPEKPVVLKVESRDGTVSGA
Cytochrome P450 2D6, sequence (P10635 whole entry): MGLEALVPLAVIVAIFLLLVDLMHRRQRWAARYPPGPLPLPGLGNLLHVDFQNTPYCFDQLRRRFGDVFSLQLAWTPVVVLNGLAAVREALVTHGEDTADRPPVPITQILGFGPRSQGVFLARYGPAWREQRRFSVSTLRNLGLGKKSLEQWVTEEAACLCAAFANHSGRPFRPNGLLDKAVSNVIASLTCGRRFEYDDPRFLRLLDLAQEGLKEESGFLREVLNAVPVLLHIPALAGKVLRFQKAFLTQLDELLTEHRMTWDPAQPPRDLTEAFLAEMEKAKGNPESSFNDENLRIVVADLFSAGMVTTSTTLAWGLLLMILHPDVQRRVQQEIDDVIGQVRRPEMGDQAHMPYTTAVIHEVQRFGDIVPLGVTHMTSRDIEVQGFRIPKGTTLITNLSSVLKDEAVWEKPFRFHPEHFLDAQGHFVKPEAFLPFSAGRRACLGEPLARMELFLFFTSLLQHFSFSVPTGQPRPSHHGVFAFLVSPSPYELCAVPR
Cytochrome P450 2C19, sequence (P33261 whole entry): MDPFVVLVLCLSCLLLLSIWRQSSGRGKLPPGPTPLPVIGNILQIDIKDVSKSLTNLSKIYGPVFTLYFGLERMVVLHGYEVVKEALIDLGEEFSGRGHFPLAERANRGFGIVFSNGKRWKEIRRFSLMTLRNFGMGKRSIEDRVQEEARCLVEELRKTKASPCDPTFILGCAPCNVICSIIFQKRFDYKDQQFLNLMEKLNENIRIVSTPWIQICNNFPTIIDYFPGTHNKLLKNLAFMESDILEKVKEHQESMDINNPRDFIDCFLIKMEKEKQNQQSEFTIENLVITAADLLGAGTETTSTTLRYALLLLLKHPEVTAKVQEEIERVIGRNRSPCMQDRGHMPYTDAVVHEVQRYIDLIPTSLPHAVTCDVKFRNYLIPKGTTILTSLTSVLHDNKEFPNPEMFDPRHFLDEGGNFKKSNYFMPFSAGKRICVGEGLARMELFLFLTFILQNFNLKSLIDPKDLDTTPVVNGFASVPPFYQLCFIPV

Consider `O=C1NC(c2ccc(F)cc2)(c2ccc(F)cc2)CN1C1CCN(Cc2cccc(F)c2)CC1`, for which the figures for the CLint scaled in data set [1] and in [7] were 1.4 mL/min/g and 0.78 mL/min/g, respectively. For the same compound, the IC50 in data set [2] is over 100 µM; in data set [3], 12 µM; in data set [5], over 100 µM; in [6], 7.3 µM; in data set [8], 17.4 µM. This compound also gave a Papp in [4] of over 5 ×10⁻⁶ cm/s.

As to `O=C1NC(c2cccs2)(c2cccs2)CN1C1CCN(Cc2cccc(F)c2)CC1`, the values for the CLint scaled in data set [1] and in data set [7] were 13.8 mL/min/g and 0.95 mL/min/g, respectively. This compound showed a Papp in data set [4] of at most 1 ×10⁻⁶ cm/s.

For the compound `Cc1ccc(O)c([C@H](CCN(C(C)C)C(C)C)c2ccccc2)c1`, in [9], the pKb was 8.86.

For the compound `O=C(c1cccc(Cl)c1)N1CCC(N2CC(c3ccccc3)(c3ccccc3)NC2=O)CC1`, the inhibition in [10] is under 50%.

Regarding `O=C1NC(c2cccs2)(c2cccs2)CN1C1CCN(Cc2ccccc2)CC1`, the CLint scaled is 23.7 mL/min/g in data set [1] and 2.3 mL/min/g in data set [7]. In [4], this compound gave a Papp of over 5 ×10⁻⁶ cm/s.

Turning to `O=C1NC(c2ccc(F)cc2)(c2ccc(F)cc2)CN1C1CCN(Cc2ccccc2)CC1`, the CLint scaled in data set [1] was found to be 2 mL/min/g; in data set [7], 0.56 mL/min/g. Also, the IC50 is over 100 µM in data set [2]; 4.7 µM in data set [3]; 91.9 µM in data set [5]; 7 µM in [6]; 12.9 µM in data set [8]. In data set [11], the outcome was inactive. Besides, the Papp in [4] was over 5 ×10⁻⁶ cm/s.

In data set [10], `C#CCN1CCC(N2CC(c3ccccc3)(c3ccccc3)NC2=O)CC1` showed an inhibition of under 50%.

In data set [10], `O=C1NC(c2ccccc2)(c2ccccc2)CN1C1CCN(Cc2cc(Cl)cc(Cl)c2)CC1` registered an inhibition of under 50%.

On to `O=C1NC(c2ccc(F)cc2)(c2ccc(F)cc2)CN1C1CCN(Cc2cccc(Cl)c2)CC1`, for which the CLint scaled in [1] was found to be 1.8 mL/min/g; in data set [7] it was 0.87 mL/min/g. The IC50 is over 100 µM in [2]; 5.3 µM in data set [3]; over 100 µM in data set [5]; 4.2 µM in [6]; 17.7 µM in [8]. In [4], the Papp is under 1 ×10⁻⁶ cm/s.

With `O=C1NC(c2ccccc2)(c2ccccc2)CN1C1CCN(Cc2ccccc2)CC1`, the CLint scaled in data set [1] came to 4.7 mL/min/g; in data set [7] it was 1.1 mL/min/g. Also, the Papp in data set [4] is over 5 ×10⁻⁶ cm/s.

In data set [10], `O=C1NC(C2CCCCC2)(C2CCCCC2)CN1C1CCN(Cc2ccccc2)CC1` registered an inhibition of under 50%.
